T cell HTS – modulators of CD8 T cell-vesicle binding, primary screen, mouse 2C CD8+ T cells, flow cytometry; 0.068% of 330,000 active; response (vesicle binding), % at 7 µM; 2C CD8+ T cell-vesicle binding; stronger effect = lower value; AID 2052, 2009;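 active = response, share of CD8 T cells binding vesicles, and their 90th percentile fluorescence all below set limits, cut at about 80% in these data, passing the limit was not always enough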;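 note: values below 100% mean blocked vesicle binding to the CD8+ T cells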
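Test system: purified 2C TCR transgenic mouse naive CD8+ T cells. Probe or stimulus: QL9-peptide-loaded Drosophila micro-vesicles bearing Ld, ICAM-1 and B7-1. Incubation: binding step 1.5 h, 37 °C, antibody labelling 20 min, ice. Measured by: flow cytometry of vesicle-bound cells.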
beta cell repl – inducers of MIN6 beta-cell proliferation, primary screen, ATP luminescence, uHTS. 0.29% of 330,000 active. MIN6 cells proliferation, ATPlite luminescence, 48 h; cells starved in 0.2% serum; 100% = growth in 10% serum. proliferation, % at 10 µM;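 active = compounds whose signal lies at least 3.5 SD above the mean of all wells on their plate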
NTR1 agonist – agonists of human NTR1, primary screen, imaging, U2OS cells, beta-arrestin-GFP, high content. NTR1-U2OS beta-arrestin-GFP spot imaging, agonist mode. activation, % at 20 µM. Neurotensin receptor type 1 (Homo sapiens), P30989. AID 493036, 2011. 0.17% of 330,000 active;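 active = activation at or above 40% of the spot to cytoplasm intensity ratio, with at least 20 cells analyzed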
Target sequence (P30989 whole entry, looked up): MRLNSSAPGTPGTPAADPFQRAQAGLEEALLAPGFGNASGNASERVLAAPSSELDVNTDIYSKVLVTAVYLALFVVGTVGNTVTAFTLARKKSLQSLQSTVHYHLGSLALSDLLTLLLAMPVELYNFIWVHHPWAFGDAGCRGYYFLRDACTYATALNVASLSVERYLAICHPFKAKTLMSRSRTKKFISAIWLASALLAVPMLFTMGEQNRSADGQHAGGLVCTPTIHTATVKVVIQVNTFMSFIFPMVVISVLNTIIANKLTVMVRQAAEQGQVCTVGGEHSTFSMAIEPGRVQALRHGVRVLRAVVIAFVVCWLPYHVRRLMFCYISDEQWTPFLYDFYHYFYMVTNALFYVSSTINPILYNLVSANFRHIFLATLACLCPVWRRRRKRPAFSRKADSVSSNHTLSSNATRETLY
Arrestin-AP2 inh – inhibitors of beta-arrestin/AP2 binding, primary screen, biochemical, GPCR trafficking, flow cytometry; beta-arrestin 1 C-terminal peptide binding to AP2 beta2-adaptin appendage (human); FITC-arrestin peptide / GST-AP2 beads; AP2 beta2 appendage carries R879A mutation; inhibition, % at 10 µM; 0.31% of 340,000 active;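 active = inhibition above a set limit, near 3 SD of compounds lacking own fluorescence, cut at about 54% in these data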
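Material – GST-tagged AP2 beta2-adaptin appendage (R879A) on 4 µm glutathione beads · Probe or stimulus – fluorescein-tagged arrestin peptide at 50 nM final · Timing – 12 min plus 1 h, RT · Detection – bead flow cytometry, FITC channel · Read-out basis – inhibition as reduced fluorescein signal on beads, percent · Medium – PBS plus Tween 20 (0.05%) and BSA (0.1%)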
V-ATPase pH – regulators of yeast V-ATPase proton pumping, primary screen, pHLuorin cytosolic pH fluorescence; S. cerevisiae; response, % at 10 µM; 0.37% of 350,000 active; AID 504577, 2011; in the data active = response mostly above about 7.3%, no sharp cut-off; inactive = mostly below about 5.4%; note: actives read high
Xi reactivation – activators of inactive X chromosome reactivation, primary screen, imaging, XiGFP fibroblasts, GFP high-content imaging, set 2 | 0.055% of 360,000 active | XiGFP mouse fibroblasts, % GFP-positive cells imaging, 3 d; cells co-treated with 5-aza-dC sensitizer; scaled so ellipticine positive control = 100% | activation, % at 7.58 µM;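 active = mean normalized replicate activation at least 10% and every replicate at or above 10%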
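Material: SV40-immortalized XiGFP fibroblast cells, line 68-5-11 | Buffer or medium: DMEM containing 5-aza-dC | Dosing: One concentration, pinned | Times: 3 d treatment, 15 min room-temperature fixation | Controls: Ellipticine 6 µM positive control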
VATPase regulator – yeast V-ATPase proton pumping modulators, confirmation, S. cerevisiae, pH-sensitive GFP, second cherry-pick; shares compounds with V-ATPase pH; S. cerevisiae pHLuorin cytosolic pH, V-ATPase proton transport; response, % at 10 µM; 2% of 980 active; in the data active = response above about 24%
Hits are given with their value. Only some compounds are listed: those with a hit (about 0.89% of all), similar ones and a draw of the others.

How did Cc1ccc(-n2ncc3c(N4CCCC4)ncnc32)c(C)c1 do in these assays?
T cell HTS: inactive; beta cell repl: inactive; NTR1 agonist: inactive; Arrestin-AP2 inh: inactive; V-ATPase pH: inactive

Results for CCCC(=O)Nc1ccc2c(c1)C(=O)N(C)[C@@H]1CC[C@@H](CC(=O)NCc3ccccc3F)O[C@@H]1CO2 ?
Xi reactivation: inactive

Results for C[C@H]1CN(C)C(=O)Cc2cc(N(C)C)ccc2O[C@H]1CN(C)C ?
Xi reactivation: inactive

What do the screens show for `CN(C)CCCN1C(=O)c2cccc3c(Br)ccc(c23)C1=O`?
T cell HTS: inactive; beta cell repl: inactive; NTR1 agonist: inactive; Arrestin-AP2 inh: inactive; V-ATPase pH: inactive; Xi reactivation: inactive

How did COC(=O)c1ccc(C2NC(=S)N(c3ccccc3)C(C)=C2C(=O)Nc2ccccc2OC)cc1 (centres undefined) do in these assays?
T cell HTS: inactive; beta cell repl: inactive; NTR1 agonist: inactive; Arrestin-AP2 inh: inactive; V-ATPase pH: 11.0; VATPase regulator: inactive

How did COc1ccc(C(=S)N2CCN(C)CC2)cc1Br do in these assays?
T cell HTS: inactive; beta cell repl: inactive; NTR1 agonist: inactive; Arrestin-AP2 inh: inactive; V-ATPase pH: 8.0; VATPase regulator: inactive

Results for CC(C)(C)OC(=O)N[C@@H](Cc1ccccc1)C(=O)N[C@@H](CO)[C@H](O)[C@@H]1C[C@@H]1C(=O)NC1CC1 ?
T cell HTS: inactive; beta cell repl: inactive; NTR1 agonist: inactive; Arrestin-AP2 inh: inactive; V-ATPase pH: 11; Xi reactivation: inactive; VATPase regulator: inactive

How did CNC(=O)COC(=O)/C=C/c1cccs1 do in these assays?
T cell HTS: inactive; beta cell repl: inactive; NTR1 agonist: inactive; Arrestin-AP2 inh: inactive; V-ATPase pH: 9.0; Xi reactivation: inactive; VATPase regulator: inactive

What do the screens show for `Cc1nnc(SCc2nc3ccccc3s2)n1-c1ccccc1`?
T cell HTS: inactive; beta cell repl: inactive; NTR1 agonist: inactive; Arrestin-AP2 inh: inactive; V-ATPase pH: 8.3; VATPase regulator: inactive

How did COc1ccccc1CNS(=O)(=O)c1ccc2c(c1)CCCN2C(C)=O do in these assays?
T cell HTS: inactive; beta cell repl: inactive; NTR1 agonist: inactive; Arrestin-AP2 inh: inactive; V-ATPase pH: 12; Xi reactivation: inactive; VATPase regulator: inactive

Results for C[C@H]1CN([C@@H](C)CO)C(=O)c2cc(NC(=O)Nc3ccc4c(c3)OCO4)ccc2O[C@@H]1CN(C)S(C)(=O)=O ?
Xi reactivation: inactive

Results for O=C(c1ccccc1)N1CCN(c2nc3ccc([N+](=O)[O-])cc3s2)CC1 ?
T cell HTS: inactive; beta cell repl: inactive; NTR1 agonist: inactive; Arrestin-AP2 inh: inactive; V-ATPase pH: 16; Xi reactivation: inactive; VATPase regulator: inactive

How did Cc1csc(SC(C)C(=O)Nc2ccc(Cl)cn2)n1 (centres undefined) do in these assays?
T cell HTS: inactive; beta cell repl: inactive; NTR1 agonist: inactive; Arrestin-AP2 inh: inactive; V-ATPase pH: inactive

Results for O=C(C#Cc1ccccc1)c1ccccc1 ?
V-ATPase pH: inactive; Xi reactivation: inactive

Results for CO[C@@H]1CN(C)C(=O)c2ccc(NS(=O)(=O)c3ccc(C)cc3)cc2OC[C@H](C)N(C(=O)NC(C)C)C[C@@H]1C ?
Xi reactivation: inactive

What do the screens show for `CCOC(=O)C1=C(C)NC(C)=C(C(=O)OCC)C1C(=O)OCC(=O)N1CCC(C)CC1`?
T cell HTS: inactive; beta cell repl: inactive; NTR1 agonist: inactive; Arrestin-AP2 inh: inactive; V-ATPase pH: inactive; Xi reactivation: inactive

How did Cc1ccc(NC(=O)c2ncn(CCCN3CCN(c4ccccn4)CC3)n2)cc1C do in these assays?
Arrestin-AP2 inh: inactive; V-ATPase pH: 12.7; Xi reactivation: inactive; VATPase regulator: inactive

What do the screens show for `C(=N\N1CCN(Cc2ccccc2)CC1)/c1ccccc1`?
T cell HTS: inactive; beta cell repl: inactive; NTR1 agonist: inactive; Arrestin-AP2 inh: inactive; V-ATPase pH: inactive; Xi reactivation: inactive

How did O=C(O)c1cc(-c2ccc(Cl)c(Cl)c2)n(-c2ccc(F)cc2)n1 do in these assays?
T cell HTS: inactive; beta cell repl: inactive; NTR1 agonist: inactive; Arrestin-AP2 inh: inactive; V-ATPase pH: 12; Xi reactivation: inactive; VATPase regulator: inactive

What do the screens show for `CC(C)NC(=O)N(C)C[C@@H]1Oc2c(NS(C)(=O)=O)cccc2C(=O)N([C@H](C)CO)C[C@@H]1C`?
Xi reactivation: inactive

How did CC(=O)N[C@@H]1CC[C@@H](CCNC(=O)C2CC2)O[C@@H]1CO do in these assays?
Xi reactivation: inactive

How did Cc1nc(C(=O)Nc2ccc(Cl)cc2)sc1C1(C)CC(c2cccc([N+](=O)[O-])c2)=NO1 (centres undefined) do in these assays?
T cell HTS: inactive; beta cell repl: inactive; NTR1 agonist: inactive; Arrestin-AP2 inh: inactive; V-ATPase pH: 10.0; Xi reactivation: inactive; VATPase regulator: inactive

How did Cc1ccc(/C=C2\S/C(=N/S(=O)(=O)c3cccs3)NC2=O)cc1 do in these assays?
T cell HTS: inactive; beta cell repl: inactive; NTR1 agonist: inactive; Arrestin-AP2 inh: inactive; V-ATPase pH: 21; Xi reactivation: inactive; VATPase regulator: inactive

How did Cc1ccc(S(=O)(=O)N2CCN(c3ccccc3)CC2)cc1C(N)=O do in these assays?
T cell HTS: inactive; beta cell repl: inactive; NTR1 agonist: inactive; Arrestin-AP2 inh: inactive; V-ATPase pH: 9.8; Xi reactivation: inactive; VATPase regulator: inactive

Results for COc1ccc(CN(C)C[C@H]2Oc3ccc(NC(=O)Nc4ccc5c(c4)OCO5)cc3C(=O)N([C@@H](C)CO)C[C@@H]2C)cc1 ?
Xi reactivation: inactive

What do the screens show for `O=S(=O)(c1ccc(F)cc1)N1CCN(CC(O)COCC2CCCO2)CC1` (centres undefined)?
beta cell repl: inactive; NTR1 agonist: inactive; Arrestin-AP2 inh: inactive; V-ATPase pH: 9.8; Xi reactivation: inactive; VATPase regulator: inactive

How did CCOC(=O)N1CCN(c2c(NCCN3CCN(Cc4ccccc4)CC3)c(=O)c2=O)CC1 do in these assays?
T cell HTS: inactive; beta cell repl: inactive; NTR1 agonist: inactive; Arrestin-AP2 inh: inactive; V-ATPase pH: inactive; Xi reactivation: inactive

Bioassay records: PubChem, several laboratories
